We go through 14 molecules from ChEMBL document CHEMBL3585329, “Cafestol-Type Diterpenoids from the Twigs of Tricalysia fruticosa with Potential Anti-inflammatory Activity” (J Nat Prod, 2015).

Each structure is given as a SMILES string. The source made the active and inactive calls. No cut-off for these calls is given here.

Series [1] has as its system RAW264.7. Briefly: Inhibition of LPS-induced NO release in mouse RAW264.7 cells after 24 hrs by Griess reaction. Conditions: RAW264.7, 24 h. The series is classed as functional, cell-based. Put shortly:
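RAW 264.7 cells (10% heat-inactivated FBS, 3.0 mM glutamine, 37 °C, 5% CO2) seeded at 2 × 10^4 cells/mL. DMSO-solubilized compounds added 1 h before LPS. Supernatant nitrite measured by Griess reagent (0.1% naphthylethylene diamine, 1.0% sulfanilamide in 2.5% phosphoric acid), 10 min at room temperature, A550. NO quantified against a sodium nitrite standard curve. Positive control: N-monomethyl-L-arginine.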
(Griess reagent forms a coloured azo dye with nitrite.)

The nature of series [2]: Cytotoxicity against mouse RAW264.7 cells assessed as cell survival up to 100 uM. The series is classed as cell-based. The conditions noted are these: read-out: Survival. Put shortly:
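RAW 264.7 macrophages were grown with 3.0 mM glutamine, penicillin and streptomycin (100 U/mL each), and 10% heat-inactivated FBS at 37 °C in humidified 5% CO2. Cell survival was examined after exposure to each isolate at concentrations up to 100 μM.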

The test system of series [3] is RAW264.7. Kind of series: Inhibition of LPS-stimulated ERK phosphorylation in mouse RAW264.7 cells by Western blotting analysis. The series is classed as cell-based. Put shortly:
(§1)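 Macrophages seeded at 1 × 10^6 cells/well, pretreated 1 h with 2.5, 5.0 or 10.0 μM test agent (DMSO), then stimulated with LPS 1 μg/mL. Dexamethasone 1.0 μM served as positive control. Lysis in ice-cold RIPA with 0.1% PMSF, 12000g for 20 min. SDS-PAGE, PVDF transfer, 5% skim-milk block, primary antibody overnight at 4 °C, HRP secondary (1:12 000) 1.5 h at RT, ECL detection. Means ± SD.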
(In general: A western blot detects proteins with antibodies after separation by electrophoresis.)

Series [4] has as its system RAW264.7. Kind of series: Suppression of LPS-induced iNOS protein expression in mouse RAW264.7 cells by Western blotting analysis. The series is classed as functional, cell-based. Put shortly: as §1
In series [5] the target is NF-kappa-B inhibitor alpha (Mus musculus) (UniProt Q9Z1E3). Kind of series: Inhibition of IkappaB alpha phosphorylation in LPS-induced mouse RAW264.7 cells by Western blotting analysis.
NF-kappa-B inhibitor alpha (Mus musculus), sequence (Q9Z1E3 whole entry, looked up): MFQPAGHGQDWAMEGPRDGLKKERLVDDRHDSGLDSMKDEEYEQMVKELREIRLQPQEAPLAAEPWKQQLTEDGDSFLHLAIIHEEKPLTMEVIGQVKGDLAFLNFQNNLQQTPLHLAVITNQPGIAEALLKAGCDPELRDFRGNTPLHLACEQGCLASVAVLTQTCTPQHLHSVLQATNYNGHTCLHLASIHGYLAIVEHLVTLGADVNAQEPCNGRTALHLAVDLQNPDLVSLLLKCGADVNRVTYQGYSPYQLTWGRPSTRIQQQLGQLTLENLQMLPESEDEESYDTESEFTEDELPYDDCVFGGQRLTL
For series [6], the target named is Transcription factor p65 (Mus musculus) (UniProt Q04207). Briefly: Inhibition of NFkappaBp65 activation in LPS-induced mouse RAW264.7 cells at 2.5 to 10 uM by Western blotting analysis. The series is classed as cell-based. Put shortly: as §1
Transcription factor p65 (Mus musculus), sequence (Q04207 whole entry): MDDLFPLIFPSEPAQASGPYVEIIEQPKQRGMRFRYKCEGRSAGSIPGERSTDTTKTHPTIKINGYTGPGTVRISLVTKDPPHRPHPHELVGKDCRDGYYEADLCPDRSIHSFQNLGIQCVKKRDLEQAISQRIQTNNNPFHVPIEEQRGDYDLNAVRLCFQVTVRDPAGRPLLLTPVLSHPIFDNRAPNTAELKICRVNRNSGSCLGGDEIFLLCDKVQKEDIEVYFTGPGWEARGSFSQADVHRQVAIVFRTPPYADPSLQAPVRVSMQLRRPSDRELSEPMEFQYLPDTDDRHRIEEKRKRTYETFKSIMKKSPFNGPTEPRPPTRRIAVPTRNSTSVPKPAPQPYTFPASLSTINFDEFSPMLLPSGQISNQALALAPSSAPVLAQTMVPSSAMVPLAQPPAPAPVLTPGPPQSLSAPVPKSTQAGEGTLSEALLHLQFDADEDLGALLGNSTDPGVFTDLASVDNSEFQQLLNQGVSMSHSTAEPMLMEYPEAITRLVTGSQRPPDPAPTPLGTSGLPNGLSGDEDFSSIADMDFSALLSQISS
In series [7] the test system is RAW264.7. Briefly: Suppression of LPS-induced TNFalpha protein expression in mouse RAW264.7 cells by ELISA. Format: functional, cell-based. Put shortly: (§2)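 RAW 264.7 cells seeded at 4 × 10^5 cells/well and exposed to LPS with or without 2.5, 5.0 or 10.0 μM test agent (DMSO stock diluted in DMEM, added 1 h before LPS) for 18 h. Cytokine in cell-free supernatant measured by mouse ELISA kit per manufacturer's protocol. Means ± SD.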
In general terms: In an ELISA, binding on a coated surface is turned into a signal by an enzyme label.

The subject of series [8] is RAW264.7. Kind of series: Inhibition of LPS-stimulated JNK phosphorylation in mouse RAW264.7 cells by Western blotting analysis. Format: cell-based. Put shortly: as §1
In series [9] the test system is RAW264.7. Briefly: Suppression of LPS-induced IL6 protein expression in mouse RAW264.7 cells by ELISA. The series is classed as functional, cell-based. Put shortly: as §2
In series [10] the target is MAP kinase p38 (Mus musculus) (UniProt P47811+O08911+Q9WUI1+Q9Z1B7). Briefly: Inhibition of LPS-stimulated p38 phosphorylation in mouse RAW264.7 cells by Western blotting analysis. The series is classed as cell-based. Put shortly:
as §1

As usually defined, the IC50 is the concentration that inhibits the measured activity by half. A high value points to weaker potency in that assay. `CC(=O)OC[C@]1(O)[C@@H]2CC[C@H]3[C@]4(C)CC[C@@]5(O)OC(=O)C=C5[C@H]4CC[C@]3(C2)[C@H]1O` yielded an IC50 with RAW264.7 [1] of over 100 µM. Also, the viability in series [2] is over 90%.
The corresponding values for `C[C@@]12[C@H](O)C=C3OC(=O)C=C3[C@H]1CC[C@@]13C[C@@H](CC[C@H]12)[C@@](O)(CO)C3` are over 100 µM and over 90%.
With `CO[C@@H]1C[C@@]2(CC[C@@]3(C)[C@@H]4CC[C@@H]5C[C@@]4(CC[C@H]23)C[C@]5(O)CO)C(=O)O1`, the half-inhibitory concentration (IC50) in the series on RAW264.7 [1] was over 100 µM. For the same molecule, in [2], the viability is over 90%.
In the same order, the values of `C[C@@]12CC[C@H]3OC(=O)C=C3[C@H]1CC[C@@]13C[C@H](CC[C@]12O)[C@@](O)(CO)C3` are over 100 µM and over 90%.
In the same order, the values of `C[C@@]12CC(=O)c3occc3[C@H]1CC[C@]13C[C@](O)(CO)[C@@](O)(CC[C@H]12)C3` are over 100 µM and over 90%.
In the same order, the values of `C[C@@]12CC[C@@]3(O)OC(=O)C=C3[C@H]1CC[C@@]13C[C@H](CC[C@H]12)[C@@](O)(CO)C3` are over 100 µM and over 90%.
`C[C@@]12CC[C@@]3(O)OC(=O)C=C3[C@H]1CC[C@@]13C[C@H](CC[C@@H]21)[C@@](O)(CO)[C@@H]3O` displayed an IC50 in the series with RAW264.7 [1] of over 100 µM. Besides, the viability in series [2] was over 90%.
`C[C@@]12C=CC(=O)C[C@H]1CC[C@]13C[C@](O)(CO)[C@@](O)(CC[C@H]12)C3` returned an IC50 in the series on RAW264.7 [1] of 27.1 µM. Further, the viability in series [2] is over 90%.
For the molecule `CNC(=N)NCCC[C@H](N)C(=O)O` [TILARGININE], the midpoint of inhibition in the series on RAW264.7 [1], the IC50, lay at 40.5 µM.
Take `CCOC(=O)/C=C1\C(=O)C=C[C@]2(C)[C@@H]1CC[C@]13C[C@](O)(CO)[C@@](O)(CC[C@H]12)C3`: the inhibition result (in the series with RAW264.7 [3]; in [5]; in [6]; in the series on RAW264.7 [8]; in series [10]) was “Active” throughout. For the same molecule, in the series on RAW264.7 [1], the IC50 amounted to 6.6 µM. Further, the inhibition result with RAW264.7 [4], in the series on RAW264.7 [7] and with RAW264.7 [9] was “Dose-dependent effect” in each case. Moreover, in series [2], the viability is over 90%.
On to `C[C@@]12CC=C3OC(=O)C=C3[C@H]1CC[C@@]13C[C@@H](CC[C@@H]21)[C@@](O)(CO)[C@@H]3O`, for which the IC50 in the series on RAW264.7 [1] is over 100 µM. The viability in [2] is over 90%.
In the series with RAW264.7 [1], `C[C@@]12CC[C@H]3OC(=O)C=C3[C@H]1CC[C@@]13C[C@@H](CC[C@H]12)[C@@](O)(CO)C3` displayed an IC50 of over 100 µM. Also, the viability in series [2] is over 90%.
In the case of `C[C@@]12CC[C@@]3(O)OC(=O)C=C3[C@H]1CC[C@]13C[C@](O)(CO)[C@@](O)(CC[C@H]12)C3`, in the series on RAW264.7 [1], the IC50 was over 100 µM. The viability in [2] was over 90%.
In the same order, the values of `C[C@@]12CC=C3OC(=O)C=C3[C@H]1CC[C@@]13C[C@@H](CC[C@H]12)[C@@](O)(CO)C3` are over 100 µM and over 90%.
